Source: PubChem BioAssay
The list is not random: actives were taken first. Their share in the collection is about 2.9%.
CaV13 FRET inh – Primary screen for inhibitors of IQ motif and Ca2+-dependent inactivation inhibitor domain binding in CACNA1D, Förster resonance energy transfer in living cells, …. HEK cells, CFP/YFP FRET ICDI-IQ, plate reader, 10 min; percent FRET-ratio fall versus neutral wells. inhibition, % at 12.3 µM. 340,000 tested, 0.098% active;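 active = mean replicate inhibition of at least 30% and at least 1% of replicates passing that level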;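 also: 0% = median of the neutral control wells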
Arrestin-AP2 inh – inhibitors of human beta-arrestin and AP2 interaction; FITC-arrestin peptide / GST-AP2 beads, flow cytometry; AP2 beta2 appendage carries R879A mutation; inhibition, % at 10 µM; 340,000 tested, 0.31% active; AID 504490;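 active = inhibition above a set limit, near 3 SD of compounds lacking own fluorescence, cut at about 54% in these data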;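 also: plate controls were DMSO wells for no effect and 5 µM unlabelled arrestin peptide for full effect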
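System: GST-AP2 R879A glutathione beads; medium: PBS, Tween 20 0.05%, BSA 0.1%; reagent: fluorescein-tagged arrestin peptide at 50 nM final; schedule: pre-incubation 12 min, peptide binding 1 h, room temperature; detection: flow cytometry, FL1 (488/535 nm); read-out: inhibition as reduced fluorescein signal on beads, percent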
ADAM10 inh – inhibitors of human ADAM10; recombinant ADAM10, EDANS/DABCYL FRET peptide cleavage, 3 h; inhibition, % at 7 µM; 370,000 tested, 0.62% active; AID 720582;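 active = inhibition above a per-campaign cutoff equal to the mean of compounds falling between control-based bounds plus 3 SD, cut at about 20% in these data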;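 also: 0% = DMSO wells while the 100% control is not disclosed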
ADAM17 inh – ADAM17 inhibition, QFRET primary screen | P78536 | recombinant ADAM17, EDANS/DABCYL FRET peptide cleavage | inhibition, % at 6.95 µM | 370,000 tested, 0.83% active | AID 720648;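 active = inhibition above the mean of compounds lying between control limits plus 3 SD, set per campaign, cut at about 8.5% in these data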;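 also: 0% = DMSO-only wells as the low control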
Target sequence (P78536 215-824 limits assumed): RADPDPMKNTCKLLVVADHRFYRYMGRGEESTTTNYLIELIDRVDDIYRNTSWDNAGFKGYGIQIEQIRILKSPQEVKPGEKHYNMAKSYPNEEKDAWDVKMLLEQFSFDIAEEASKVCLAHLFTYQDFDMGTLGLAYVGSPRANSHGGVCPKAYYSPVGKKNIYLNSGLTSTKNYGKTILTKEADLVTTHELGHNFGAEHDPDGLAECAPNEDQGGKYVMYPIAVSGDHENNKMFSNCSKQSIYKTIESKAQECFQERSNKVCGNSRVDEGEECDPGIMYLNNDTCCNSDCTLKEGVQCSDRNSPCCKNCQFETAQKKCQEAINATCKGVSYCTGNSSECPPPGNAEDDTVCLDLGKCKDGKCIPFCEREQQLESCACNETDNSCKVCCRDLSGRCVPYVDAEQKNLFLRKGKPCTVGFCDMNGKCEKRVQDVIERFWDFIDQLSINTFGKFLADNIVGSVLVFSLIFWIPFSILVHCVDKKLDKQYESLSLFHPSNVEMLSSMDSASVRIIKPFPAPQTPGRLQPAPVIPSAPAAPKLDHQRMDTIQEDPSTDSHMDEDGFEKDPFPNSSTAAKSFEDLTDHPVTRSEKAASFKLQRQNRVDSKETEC
NRP1-CendR mod – modulators of CendR peptide binding to human neuropilin-1; O14786; FAM-RPARPAR peptide binding to NRP-1, fluorescence polarization; inhibition, % at 25 µM; 360,000 tested, 0.85% active; AID 602438;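 active = inhibition or corrected inhibition above about 18%, plus a signal ratio from 0.5 to 1.5, limit read from the data, passing the limit was not always enough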
FAS TE block – blocks the thioesterase domain of human fatty acid synthase; recombinant FAS-TE, OMFH fluorogenic substrate, fluorescence endpoint; P49327; inhibition, % at 15 µM; 360,000 tested, 0.67% active;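 active = compounds whose normalised, plate-corrected inhibition of enzyme fluorescence in the single-dose primary screen is 50% or more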;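 also: 0% = DMSO with enzyme and 100% = substrate without enzyme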
Active calls of the source: *; i = inactive; nt = no result given.

SMILES	CaV13 FRET inh	Arrestin-AP2 inh	ADAM10 inh	ADAM17 inh	NRP1-CendR mod	FAS TE block
CNc1cccccc1=S	-5.9	29.1	-3.3	-3.1	24.6*	-7.7
Cc1cc2c(=O)n(C)c(SCC(=O)Nc3cccc(O)c3)nc2s1	-4.0	32.0	4.8	-1.7	2.1	-0.8
CCCCN(c1ccccc1)S(=O)(=O)c1ccc2c(c1)CCN2C(=O)CCC(=O)O	-5.1	13.6	6.3	-2.5	25.2*	3.6
CCN1C[C@@H]2[C@@H]3C(=O)N(Cc4ccccc4)C(=O)[C@@H]3[C@](C)(C1=O)N2C(=O)c1ccccc1	-5.0	7.8	3.2	-1.4	3.2	-8.3
CCCCN1C=C(C(=O)OC)C(c2ccccc2C(F)(F)F)C(C(=O)OC)=C1	-3.3	2.7	-119.1	-32.9	6.9	-0.1
COC(=O)C1=C(C)N(Cc2cccc(C(F)(F)F)c2)C(=NCc2ccc3c(c2)OCO3)NC1c1cccc(C(F)(F)F)c1 (stereo not given)	-4.9	nt	-0.2	-1.9	nt	nt
Cc1cccc(NC(=O)CSc2nc3sc(C)cc3c(=O)n2C)c1	-2.1	-2.5	-1.7	-1.6	18.7*	5.0
C[C@H]1COc2cc(Br)ccc2S(=O)(=O)N1Cc1cn(Cc2ccc(F)cc2)nn1	nt	nt	-0.2	4.9	nt	nt
Nn1c(SCc2ccccc2)nc2c(cnn2-c2ccccc2)c1=O	-16.2	-0.1	-5.4	-3.3	22.3*	26.2
CSc1cccc(CN2CCC(CO)(Cc3cccc(C(F)(F)F)c3)CC2)c1	-2.5	-6.9	6.2	-1.9	29.8*	21.6
O=C(NCc1ccc2c(c1)OCO2)c1ccccc1Cl	-5.4	-10.4	1.7	-2.6	8.3	-2.1
Cc1cc2c(nc1C)CCCN2S(=O)(=O)c1ccccc1	-5.3	nt	-7.2	-4.5	nt	nt
O=C(Nc1ccc2c(c1)OCO2)c1c[nH]c(=O)n(-c2ccc(F)cc2)c1=O	-2.7	4.7	-2.8	-2.7	20.2*	-3.8
COc1ccc(C2CC(c3ccccc3)=NN2C(=O)COC(=O)c2cnc(Cl)c(Cl)c2)cc1 (stereo not given)	-5.2	15.9	-6.0	2.7	2.5	25.4
CCN(CC)c1c(C)nc2ccc(C(=O)Nc3cc(-c4ccccc4)ccc3OC)cn12	-4.8	nt	9.4	1.0	-9.2	17.2
CCOCc1nnc(NC(=O)c2c(OC)cccc2OC)s1	-4.6	2.8	4.1	-2.2	20.3*	-7.4
CCOc1ccccc1N1CCN(C(=O)C(F)(F)F)CC1	nt	5.7	nt	nt	-4.1	-5.5
Cc1cc(O)cc(=O)n1-c1cccc(F)c1	nt	nt	0.9	-0.3	nt	nt
CCN(CC)C(=O)CC[C@H]1CC[C@]2(CCCN(Cc3ccccn3)C2)O1	nt	nt	-0.8	2.3	nt	nt
Cc1ccccc1C(=O)N1CCC[C@@H]1C(=O)N1CCC[C@H]1C(=O)NCc1ccccc1	-9.8	nt	-2.4	-2.8	nt	nt
COc1ccc(NC(C)=O)cc1NC(=O)c1c(C)noc1C	-5.1	nt	-1.3	1.4	9.6	-5.1
Cc1cc(-c2ccc(S(=O)(=O)NCc3ccc(Cl)cc3)cc2)on1	-4.6	nt	0.8	0.0	28.3*	-0.5
O=C(Nc1ccccc1)c1ccc(S(=O)(=O)N2CCCC2)cc1	-4.0	23.4	4.2	-5.3	0.3	-8.3
CN(C)/C=C(/C(=O)c1ccccc1)n1cncn1	-3.7	18.8	4.0	1.8	20.4	-2.6
COc1cc(OC)cc(C(=O)N2CCCC(Nc3ccc(F)cc3)C2)c1 (stereo not given)	-5.9	-13.8	-3.5	-2.5	22.4*	-3.9
SMILES	CaV13 FRET inh	Arrestin-AP2 inh	ADAM10 inh	ADAM17 inh	NRP1-CendR mod	FAS TE block
CCCNC(=O)c1nn2c(C(F)(F)F)cc(-c3ccccc3)nc2c1Cl	-19.5	-6.9	1.5	-0.2	7.2	4.6
CN(Cc1ccccc1)C(=O)c1[nH]cnc1C(=O)NCc1ccc(CNC(=O)OC(C)(C)C)cc1	-7.6	2.1	5.2	1.3	30.1*	10.3
C=CCn1c(=N)c(C#N)cc2c(=O)n3ccccc3nc21	33.2*	0.9	i	-237.0	36.1*	-3.8
CCOC(=O)c1cnc2ccc(C)cc2c1NCCO	nt	3.3	-23.6	-8.3	26.7*	-6.2
COc1ccc(-c2csc(N(CCCN(C)C)C(=O)c3ccc(Br)cc3)n2)cc1	-5.3	-10.7	5.4	1.5	22.4*	5.8
O=C(NC1CC1)C1=C[C@@H](c2ccc3c(c2)OCO3)C[C@@H](OCCCCO)O1	-9.6	-1.0	-10.9	-4.9	27.7*	-9.5
Cc1[nH][nH]c(=O)c1C(c1c(C)[nH][nH]c1=O)c1cn(C)c2ccccc12	3.5	-14.3	-12.0	-2.4	20.5*	12.0
Cn1nc(-c2ccc(Cl)cc2)c2cc(C(=O)N3CCN(c4ccccc4)CC3)sc21	47.9*	-11.1	-28.6	-5.5	-2.5	23.0
CCOC(=O)CCC(NC(=O)CCCC(=O)NC(CCC(=O)OCC)C(=O)OCC)C(=O)OCC (stereo not given)	-3.1	2.3	-11.4	-1.7	22.2*	-11.5
O=C(Cc1ccccc1)NCC(=O)N1CCN(c2ccc(F)cc2)CC1	-5.0	nt	-1.6	-1.9	25.9*	-5.5
CCN(CC)S(=O)(=O)c1ccc(N=NC2=C(O)CCCC2=O)cc1	0.2	-2.2	4.7	0.0	26.3*	-9.5
CN(c1c2c(nc3ncnn13)CCCC2)C1CCCCC1	nt	nt	5.1	3.0	nt	nt
N[C@H]1CC[C@@H]2SC[C@@H](C(=O)O)N2C1=O	nt	nt	-1.7	-2.4	nt	nt
COc1ccccc1-n1c(SCC(=O)N(C)C)nnc1-c1ccco1	-2.2	43.8	3.2	0.2	-1.0	-4.1
CN(C)CCCN1C(=O)c2cccc3c(Br)ccc(c23)C1=O	-7.7	-79.5	-73.5	-27.5	24.8*	-6.1
S=C(NCc1ccco1)Nc1cc(Cl)c(Cl)cc1Cl	-12.8	38.9	-1.0	3.6	-10.6	44.7
Brc1cc2c(cc1C1OCCCO1)OCO2	-6.6	24.4	-10.5	-6.4	2.1	-7.5
COC(/C(=N/O)c1ccc(Cl)cc1)c1ccccc1 (stereo not given)	-20.6	-6.5	8.6	2.7	4.2	-6.1
CC(C)(C)OC(=O)NCc1ccccc1/C=C/S(=O)(=O)NCCc1ccccc1	nt	nt	4.5	-0.7	nt	nt
O=C(Nc1ccc(Br)cc1)c1cc([N+](=O)[O-])cc([N+](=O)[O-])c1	-1.5	-20.8	7.3	-2.6	-5.4	54.9*
COc1ccc(N(CC(=O)NCc2ccco2)C(=O)CCC(=O)Nc2ccccn2)cc1	-7.7	-10.8	3.5	-1.7	21.0*	-4.3
